Assay results of several laboratories.
Lines come from different studies, so protocols differ.
Target: Activin receptor type-1 (ACVR1, Homo sapiens, UniProt Q04771)
Sequence (Q04771 1-509, as in one of the studies): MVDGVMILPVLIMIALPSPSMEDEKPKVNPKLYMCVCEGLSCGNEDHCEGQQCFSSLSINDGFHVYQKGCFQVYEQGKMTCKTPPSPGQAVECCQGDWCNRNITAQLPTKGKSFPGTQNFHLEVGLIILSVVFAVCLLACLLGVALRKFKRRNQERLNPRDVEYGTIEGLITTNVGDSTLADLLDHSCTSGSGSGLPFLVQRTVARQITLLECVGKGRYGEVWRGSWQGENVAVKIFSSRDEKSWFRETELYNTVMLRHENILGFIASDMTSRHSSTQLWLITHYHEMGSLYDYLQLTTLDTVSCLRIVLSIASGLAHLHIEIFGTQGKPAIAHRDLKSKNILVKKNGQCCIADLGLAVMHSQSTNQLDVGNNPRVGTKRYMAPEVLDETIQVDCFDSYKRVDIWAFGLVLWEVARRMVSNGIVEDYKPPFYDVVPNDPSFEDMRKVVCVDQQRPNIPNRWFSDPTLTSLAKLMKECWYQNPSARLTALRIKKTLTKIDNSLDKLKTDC

SMILES	test	conditions	measurement	result
C#Cc1cccc(Nc2ncnc3cc(OCCOC)c(OCCOC)cc23)c1	cell-free assay	0.5 µM	remaining signal	101%
Cn1c2c(Cl)c(Cl)ccc2c2cc(N)[nH]c(=O)c21	thermal stability, DSF	10 µM	ΔTm	3.2 °C
CC(=O)C1=C(C)N(c2cccc(C(F)(F)F)c2)C(=O)N[C@@H]1c1ccc(C#N)nc1	cell-free assay, competition with immobilised ligand	1 µM	remaining binding	74.5%
N#CCCc1ccc2c(c1)-c1[nH]c3ccc([N+](=O)[O-])cc3c1CC(=O)N2	cell-free assay	0.5 µM	remaining signal	58.8%
CC1=C(C#N)C(c2ccc3c(c2)c(NC(=O)c2ccccc2C)nn3C)C(C#N)=C(C)N1	cell-free assay, competition with immobilised ligand	1 µM	remaining binding	99%
Nc1ncnc2occ(-c3ccc(NC(=O)Nc4cc(C(F)(F)F)ccc4F)cc3)c12	cell-free assay	20 µM	remaining signal	72%
Cc1sc(C(=O)NC2COC2)cc1-n1cc(NC(=O)Nc2c(F)cccc2Cl)cn1	enzyme activity, inhibitor	10 µM	remaining activity	108%
Cn1c2c(c3ccc(Cl)c(Cl)c31)C(C#N)C(C)(C)NC2=O (centres unmarked)	thermal stability, DSF	10 µM	ΔTm	1.1 °C
CC(C)CC(=O)N1CCc2nc(-c3ccc(Br)cc3)nc(N(C)Cc3ccccc3)c2C1	cell-free assay, competition with immobilised ligand	0.1 µM	remaining binding	100%
CCN1CCC2(CC1)NC(=O)c1c(c3ccc(Cl)c(Cl)c3n1C)C2C#N (racemic)	thermal stability, DSF	10 µM	ΔTm	-0.1 °C
CC(C)(C)c1nc(-c2cccc(NS(=O)(=O)c3c(F)cccc3F)c2F)c(-c2ccnc(N)n2)s1	enzyme activity, inhibitor, radiometric	1 µM	remaining activity	47%
Cc1cc(NC(=O)c2cccc3cc(-c4cccc5[nH]nc(N)c45)ccc23)ccc1F	enzyme activity, inhibitor	0.1 µM	activity vs control	105%
COc1cc2c(N3CCN(C(=O)Nc4ccc(OC(C)C)cc4)CC3)ncnc2cc1OCCCN1CCCCC1	cell-free assay	0.5 µM	remaining signal	145%
COc1cc(Cl)c(C(=O)N[C@@H](CN[C@H]2CC[C@@H](N)CC2)Cc2ccc(C#N)cc2)cc1-c1ccc(CN[C@H](C)c2ccc(C)cc2)o1	enzyme activity, inhibitor	1 µM	remaining activity	89%
Cc1c(NC(=O)c2cc(C(N)=O)nc3cc(F)ccc23)c(C(F)(F)F)nn1Cc1ccc(C#N)cc1	cell-free assay, competition with immobilised ligand	1 µM	remaining binding	87%
Cn1c2c(c3ccc(Cl)c(Cl)c31)C(C#N)C1(CCOCC1)NC2=O (centres unmarked)	thermal stability, DSF	10 µM	ΔTm	0.1 °C
COc1cccc(CNC(=O)c2nc3scc(COCc4ccc(C(=O)O)cc4)c3c(=O)[nH]2)c1	cell-free assay, competition with immobilised ligand	1 µM	remaining binding	94.3%
Oc1cccc(-c2nc(N3CCOCC3)c3oc4ncccc4c3n2)c1	cell-free assay	0.5 µM	remaining signal	105%
CN1CCN(c2cnc3c(C4CCN(C(=O)c5ccc(OC(F)(F)F)cc5N)CC4)ncnc3c2)CC1	cell-free assay, competition with immobilised ligand	1 µM	remaining binding	100%
CCOc1cc(-c2nncn2C)ccc1Nc1ncc2cc(C)nc(NCC(C)(C)C)c2n1	cell-free assay, TR-FRET	1 µM	inhibition	≤ 15%
